# Compound activity deposited in PubChem by several laboratories.
# Compounds with a hit are over-represented: about 0.55% of the library has one in this group of screens.
# ABCG2 inh – blocks JC-1 efflux by human ABCG2 transporter; Q9UNQ0; IgMXP3 cells, flow cytometry; inhibition, % at 6.6 µM; 190,000 compounds, 0.1% hits; AID 1325;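 active = inhibition above 80%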;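 note: 0% = DMSO and 100% = nicardipine control wells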
# Target sequence (Q9UNQ0 whole entry, looked up): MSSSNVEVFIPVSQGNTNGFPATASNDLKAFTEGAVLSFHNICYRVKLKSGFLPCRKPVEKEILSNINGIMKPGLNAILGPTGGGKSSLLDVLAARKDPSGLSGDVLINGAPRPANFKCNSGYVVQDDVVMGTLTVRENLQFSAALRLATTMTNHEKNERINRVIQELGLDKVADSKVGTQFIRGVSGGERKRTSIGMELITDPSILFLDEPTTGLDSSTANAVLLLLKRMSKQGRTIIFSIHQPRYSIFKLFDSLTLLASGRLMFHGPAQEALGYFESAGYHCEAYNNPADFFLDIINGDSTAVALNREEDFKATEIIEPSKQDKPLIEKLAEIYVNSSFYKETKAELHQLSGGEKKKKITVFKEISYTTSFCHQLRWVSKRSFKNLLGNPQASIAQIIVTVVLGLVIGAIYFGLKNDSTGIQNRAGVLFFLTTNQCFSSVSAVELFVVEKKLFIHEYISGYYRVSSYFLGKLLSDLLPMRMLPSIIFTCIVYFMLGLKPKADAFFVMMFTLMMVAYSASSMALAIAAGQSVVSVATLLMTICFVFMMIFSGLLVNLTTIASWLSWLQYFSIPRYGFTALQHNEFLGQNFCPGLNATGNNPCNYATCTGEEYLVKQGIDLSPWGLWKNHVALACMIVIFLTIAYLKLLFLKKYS
#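 Test system: IgMXP3 cells (ABCG2) mixed with DDAO far-red-labelled CCRF-Adr cells (ABCB1). Reagent: JC-1 transporter substrate. Compound dosing: single test compound dose, 6.6 µM final. Times: 10 min compound exposure, 25 °C. Detection: flow cytometry of retained JC-1 fluorescence. Read-out basis: efflux inhibition in percent versus controls. Controls: nicardipine and DMSO wells.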
# Rad51 HR inh – Rad51 (human) homologous recombination inhibition; inhibition, % at 10 µM; Q06609; hRad51 DNA strand exchange, fluorescence dequenching; 200,000 compounds, 0.085% hits;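 active = inhibition above 40% at the single screening dose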;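 note: 0% = DMSO control wells and 100% = blanks with heterologous ssDNA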
#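 Read-out basis: percent inhibition relative to plate controls and blanks / Assay system: human Rad51 nucleoprotein filaments preassembled on unlabelled ssDNA / Timing: filaments 15 min 37 °C, then compound 30 min / Control set: per-plate controls and blanks / Technique: fluorescence dequenching at 485/520 nm / Compound: 10 µM final, single point / Also added: Fluorescein- and BHQ1-tagged 47-mer duplex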
# HSV replic up – HSV replication enhancement; HSV replication augmentation in cells, fold increase; maximum fold increase; 220,000 compounds, 0.005% hits; AID 1956; in the data active = maximum fold increase above about 1.5; tested in PC3 cells
# p97 inhibitor – blocks human p97 ATPase activity | P55072 | recombinant p97 ATPase, Kinase-Glo ATP luminescence, 3 h | inhibition, % at 8 µM | 220,000 compounds, 0.42% hits; in the data active = inhibition above about 15%;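 note: 0% = DMSO vehicle and 100% = wells lacking enzyme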
# ABCB1 inh – human ABCB1 inhibition, ABCG2 as counter-screen. inhibition, % at 6.6 µM. CCRF-Adr cells, JC-1 efflux, flow cytometry. 190,000 compounds, 0.067% hits. AID 1326; in the data active = inhibition above about 40%;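 note: 0% = vehicle and 100% = reference inhibitor; higher value means more JC-1 retained so stronger ABCB1 efflux block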
# ABCB6 inh MLPCN – blocks the human ABCB6 transporter; Q9NP58; K562-ABCB6 porphyrin accumulation, flow cytometry, 1 h; hits give low values; fluorescence ratio to DMSO, % at 10 µM; 360,000 compounds, 0.19% hits; AID 602162;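 active = fluorescence ratio to DMSO below 75%, the collection mean minus 3 SD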;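 note: signal is porphyrin accumulated inside mitochondria; 100% equals median channel fluorescence of DMSO control wells; lower ratio means ABCB6 inhibition with less porphyrin fluorescence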
# p97 inh conf – confirmation of human p97 ATPase inhibitors | shares compounds with p97 inhibitor | inhibition, % at 8 µM | recombinant p97 ATPase, Kinase-Glo ATP luminescence | 760 compounds, 44% hits;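 active = percent inhibition of p97 ATPase above a set limit, the primary screen's mean plus 3 SD, cut at about 15% in these data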;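 note: 0% = DMSO wells and 100% = wells lacking p97 protein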
# Active calls of the source: *; i = inactive; ? = inconclusive; . = no result shown.
SMILES,ABCG2 inh,Rad51 HR inh,HSV replic up,p97 inhibitor,ABCB1 inh,ABCB6 inh MLPCN,p97 inh conf
O=C(COc1ncnc2cc([N+](=O)[O-])ccc12)NCCc1ccc(Cl)cc1,2.7,3.1,i,15.4*,0.2,89.0,8.8
Cc1nn(-c2cccc(Cl)c2)c2c1C(c1cccnc1)C(C#N)=C(N)O2 (centres undefined),2.2,-7.3,i,16.3*,0.4,113.0,9.4
COc1cc(NCC2COc3c(ccc(OC)c3OC)C2=O)c([N+](=O)[O-])cc1OC (centres undefined),.,.,.,.,.,94.0,.
O=C1/C(=C/c2ccco2)SC(=S)N1c1cccnc1,.,-16.6,i,18.4*,.,90.0,14.1
CCCCNC(=O)C1(C)CCCCN1C(=O)c1c(C)noc1C (centres undefined),.,.,.,.,.,101.0,.
C(=N\Nc1nc(N2CCOCC2)nc(N2CCOCC2)n1)/c1ccco1,0.3,-3.3,i,18.0*,0.3,.,8.9
OCC[C@@H]1C[C@H](O)[C@@H](O)[C@]2(OCCc3cc(Cl)ccc32)O1,.,.,.,.,.,100.0,.
O=c1[nH][nH]cc1C=Nc1ccccc1Cl,5.3,-0.9,i,5.3,1.1,100.0,.
CCOC(=O)c1sc2nc(C)cc(C)c2c1N,4.2,-4.3,i,0.9,0.5,94.0,.
CCOc1ccc(C(=O)N/N=C/c2ccc(-c3ccc(S(=O)(=O)Nc4ncccn4)cc3)o2)cc1,-0.9,3.4,i,4.3,-0.1,104.0,.
COc1cccc(N2C(=O)C3ON(c4ccccc4)C(c4cccs4)C3C2=O)c1 (centres undefined),0.9,-13.6,i,2.5,0.3,98.0,.
COC(=O)c1c(NC(=O)CSc2ncnc3ccccc23)sc(C)c1C,.,.,.,.,.,92.0,.
Cc1c(Br)c(O)c(Br)c2sc(=O)oc12,.,18.2,i,22.4*,.,101.0,6.6
COc1ccccc1CNC(=S)NC1CCCC1,19.6,-4.6,.,4.3,0.4,69.0*,.
O=C1Nc2ccccc2/C1=N\N=C\c1ccc(O)c(O)c1,.,30.5,i,19.2*,.,91.0,16.4*
CC(CO)NS(=O)(=O)c1cc(Cl)ccc1F (centres undefined),.,.,.,.,.,104.0,.
COc1ccc(N2CCN(c3cc(C(=O)Nc4cc(OC)c(OC)c(OC)c4)ncn3)CC2)cc1OC,.,.,.,.,.,101.0,.
Oc1ccc(-c2nc3ccccc3s2)c(O)c1,.,11.0,?,16.6*,.,98.0,12.6
N#CC1=C(N)NC(SCC(=O)c2ccc(Br)cc2)=C(C#N)C12CCCCC2,0.2,.,i,15.0*,0.4,93.0,5.7
O=C(NNc1cc(N2CCOCC2)nc(N2CCOCC2)n1)c1ccc([N+](=O)[O-])cc1,2.3,-7.9,i,22.5*,0.3,95.0,7.1
O=C(O)c1cc(-c2c[nH]c3ccccc23)nc2ccc3ccccc3c12,-1.8,2.5,i,19.7*,-0.9,103.0,19.6*
O=c1oc(=S)oc2c1[C@H](c1ccc(Cl)cc1)O[C@H](C1CC1)C2,.,.,.,.,.,101.0,.
CC(=O)Nc1ccc(Nc2c3c4c(cccc4n(C)c2=O)C(=O)c2ccccc2-3)cc1,9.5,-182.7,?,3.1,10.2,95.0,.
Cc1nc2c(C(=O)NCc3ccc4c(c3)OCO4)cnn2c(C)c1Cc1ccc(F)cc1Cl,14.2,.,i,-0.8,6.0,97.0,.
CCOc1ccccc1NC(=O)C(OC(=O)c1ccc(O)cc1)c1ccccc1 (centres undefined),22.6,-0.4,i,-0.5,1.3,97.0,.
c1ccc2c(-c3c[nH]c4ccccc34)c3ccccc3nc2c1,23.8,.,.,2.5,1.5,99.0,.
CC(=O)c1ccc(-c2cnc3c(NC=O)cc(-c4cnn(C)c4)cn23)cc1,.,.,.,.,.,104.0,.
Cc1ccc2ccccc2c1C(O)c1ncc(-c2ccccc2)[nH]1 (centres undefined),.,.,.,.,.,101.0,.
